# Screening results: PubChem, several laboratories
# aDG glyco act – alpha-DG glycosylation activation; hit rate 0.22% among 360,000; Pro5-aDG cells, alpha-DG glycosylation AlphaScreen (IIH6); 0% Pro5, 100% B10-LARGE cell signal; activation, % at 10 µM;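 active means activation of at least 8% versus controls, or a plate z-score of at least 8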;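 further: Pro5 are CHO cells carrying HIG-tagged alpha-DG that lacks glycosylation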
# MC4R antag cAMP – antagonists of human melanocortin 4 receptor (MC4R); P32245; inhibition, % at 6.5 µM; MC4R-expressing cells, MTII-stimulated cAMP, LANCE TR-FRET; hit rate 0.48% among 360,000;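 active means inhibition above its plate's cutoff, the mean of tested wells on that plate plus 3 SD, cut at about 29% in these data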;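 further: 0% = Melanotan II alone and 100% = Melanotan II plus saturating MCL0020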
# Target sequence (P32245 whole entry, looked up): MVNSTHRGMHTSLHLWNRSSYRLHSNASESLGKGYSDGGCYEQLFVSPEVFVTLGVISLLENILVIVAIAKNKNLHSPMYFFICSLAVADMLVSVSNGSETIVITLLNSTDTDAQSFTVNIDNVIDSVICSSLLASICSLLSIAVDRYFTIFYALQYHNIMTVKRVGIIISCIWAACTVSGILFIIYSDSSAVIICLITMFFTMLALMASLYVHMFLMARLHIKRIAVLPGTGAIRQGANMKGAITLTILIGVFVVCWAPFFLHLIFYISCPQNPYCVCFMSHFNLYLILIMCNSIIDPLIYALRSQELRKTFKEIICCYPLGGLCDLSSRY
#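 Assay system: U2OS cells stably expressing human melanocortin 4 receptor (MC4R) / Dosing: 6.5 µM / Timing: compound 30 min, challenge 1 h, detection 1 h / Measured by: Eu-cAMP/anti-cAMP TR-FRET, emission 671 nm / Replicates: singlicate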
# H9c2 TAG inh – reduces triacylglycerol accumulation in H9c2 cells | Nile Red lipid (TAG) fluorescence; cells loaded with 200 µM oleic acid | inhibition, % at 12.5 µM | hit rate 0.66% among 230,000 | AID 651582;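 active means pattern-corrected inhibition of lipid staining of at least 50% with the nuclear-stain viability signal not falling by more than 50%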;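 further: 0% = DMSO wells and 100% = triacsin C control wells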
# Tb MetRS inh – Trypanosoma brucei MetRS inhibition. purified T. brucei MetRS, ATP depletion, Kinase-Glo luminescence. inhibition, % at 11.9 µM. hit rate 0.4% among 360,000;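 active means inhibition above a per-plate cutoff of the control wells' mean inhibition plus 3 SD, cut at about 5.5% in these data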;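 further: 0% = DMSO wells median and 100% = median of wells with control inhibitor compound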
#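 Assay system: T. brucei methionyl-tRNA synthetase, purified | Medium: HEPES buffer with MgCl2, KCl, DTT, spermine, BSA, pyrophosphatase | Compound: 11.9 µM single point | Incubation: 15 min enzyme-compound preincubation, 2 h reaction, 10 min detection, 25 °C | Measured by: Kinase-Glo luciferase luminescence reporting remaining unconsumed ATP | Measure: % inhibition normalized to control-well medians | Replication: Singlicate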
# NTR1 agonist – NTR1 (human) agonism. P30989. NTR1-U2OS beta-arrestin-GFP spot imaging, agonist mode. activation, % at 20 µM. hit rate 0.17% among 330,000. AID 493036;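 active means activation at or above 40% of the spot to cytoplasm intensity ratio, with at least 20 cells analyzed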;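 further: 0% = DMSO without peptide and 100% = 100 nM NTR1 peptide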
# MC4R ag barr – activates human MC4R beta-arrestin recruitment; P32245; U2OS MC4R beta-arrestin complementation, luminescence; percent of melanotan II response, DMSO zero; activation, % at 8.9 µM; hit rate 0.98% among 360,000;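 active means activation above a per-plate cutoff, the mean activation of sample wells on that plate plus 3 SD, cut at about 8% in these data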
# MC4R barr conf – human MC4R beta-arrestin agonism confirmation; shares compounds with MC4R ag barr; U2OS MC4R beta-arrestin recruitment, luminescence; scaled DMSO 0%, Melanotan II 100%; activation, % at 8.9 µM; hit rate 31% among 2,400;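 active means mean activation across replicates above the hit cutoff set in the earlier primary screen, cut at about 8% in these data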
# MOR-DOR barr ag – counter-screen for MC4R agonists: agonists of mu-delta opioid heterodimer; shares compounds with MC4R ag barr; U2OS PathHunter beta-arrestin, beta-gal luminescence; percent of deltorphin B response, DMSO zero; activation, % at 9.2 µM; hit rate 5.8% among 2,400; AID 602194;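 active means mean activation across replicates exceeds the hit threshold derived in the earlier primary screen, cut at about 18% in these data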;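 further: 100% = deltorphin B at 0.9 µM final and 0% = DMSO alone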
# Numbers without * were called inactive; . = no result given; ! = not active in a repeat. Shown are actives, neighbours in structure and some others; about 2.4% of the full set was active somewhere.
SMILES,aDG glyco act,MC4R antag cAMP,H9c2 TAG inh,Tb MetRS inh,NTR1 agonist,MC4R ag barr,MC4R barr conf,MOR-DOR barr ag
CCC(C)c1ccc(C2C3=C(Nc4nc(N)[nH]c(=O)c42)c2ccccc2C3=O)cc1 (configuration not stated),0,-16,11,0,12,10*,-2,1
COc1ccc(Cc2nnc(NC(=O)CSc3ccccc3)s2)cc1,0,-6,.,-1,4,14*,3,3
COc1cc(-c2c(CCO)sc3ccccc23)cc(OC)c1OC,0,.,.,0,.,.,.,.
FC(F)(F)c1ccccc1Cc1c(-c2cccc(Cl)c2)nc2ccc(Cl)cn12,0,.,.,-1,.,.,.,.
CC(=O)c1cccc(NC(=O)c2noc3c2CCc2ccccc2-3)c1,0,10,3,0,7,16*,9.7*,3
CCCCN1CCCCC1(C)C(=O)NCc1cccs1 (configuration not stated),0,-1,4,0,.,0,.,.
O=C(CCCCCn1c(=S)[nH]c2ccc(N3CCOCC3)cc2c1=O)NCc1ccc2c(c1)OCO2,0,13,-22,0,1,13*,0,2
COc1ccc(NC(=O)COC(=O)c2ccc3c(c2)OCO3)c(OC)c1,0,14,-14,0,1,14*,-2,4
Cc1ccc(-n2nc3c(N4CCC(C(=O)NCCc5cccs5)CC4)nnc(C)c3c2C)cc1,1,7,.,0,2,15*,12*,3
Cc1ccc(-c2cc(C(=O)N/N=C/c3c(C)nn(C)c3C)c3ccccc3n2)cc1C,0,10,-13,-1,12,11*,9.3*,4
COc1ccccc1Cc1c(-c2ccc(F)cc2)nc2ccc(Cl)cn12,0,.,.,0,.,.,.,.
COc1ccc(C(C)=O)cc1COC(=O)c1ccc2c(c1)OCCO2,0,0,-23,0,1,9.8*,4,2
COCCNC(=S)N/N=C/c1ccc(-c2ccc([N+](=O)[O-])cc2)o1,0,-5,8,0,35,11*,0,6
CCOc1ccc2nc(N(CCCN(C)C)C(=O)c3ccc4c(c3)CCCC4)sc2c1,1,7,.,-2,6,8,.,.
Cc1cc(OCc2cc(C(=O)NC3CCC3)no2)cc(C)c1Cl,0,3,.,0,2,11*,0,4
CC1CC(C)CN(S(=O)(=O)c2ccc(C(=O)Nc3sccc3C(N)=O)cc2)C1 (configuration not stated),0,5,-8,1,19,13*,14*,11
Cc1ccc(SCc2ccc(C(=O)Nc3cccc([N+](=O)[O-])c3C)cc2)cc1,0,4,.,-1,9,23*,6,5
CCOC(=O)N1CCN(C(=O)c2ccc3c(c2)sc2nc(-c4ccc(OC)cc4)cn23)CC1,1,20,.,0,4,0,.,.
COc1cccc(CNc2nc3cc(-c4ccccc4CO)sc3c(=O)n2C)c1,0,1,7,0,.,0,.,.
O=C1NC[C@@H](c2ccccc2)OC(=O)[C@@H](Cc2ccc(F)cc2)CC/C=C/C[C@H]1CC(=O)N(CCO)Cc1ccccc1,0,7,15,0,19,-2,.,.
O=C(NCCc1cccc(Cl)c1)c1ccc(Cl)c([N+](=O)[O-])c1,0,23,.,2,2,-4,.,.
CCOc1ccc(-n2cnnn2)cc1S(=O)(=O)NCc1ccccc1,0,-3,.,0,0,16*,-1,2
O=S(=O)(NCc1ccccc1)c1ccc(S(=O)(=O)N(Cc2ccccn2)Cc2ccco2)cc1,0,2,.,-2,4,10*,6,4
COc1cc(-c2cnc3c(NC(C)=O)cc(-c4ccc(N5CCN(C)CC5)cc4)cn23)cc(OC)c1OC,0,0,14,1,.,3,.,.
Cc1ccc(-n2nc3c(=O)n(CC(=O)NCCc4cccs4)nc(C)c3c2C)cc1,0,9,.,0,0,0,.,.
SMILES,aDG glyco act,MC4R antag cAMP,H9c2 TAG inh,Tb MetRS inh,NTR1 agonist,MC4R ag barr,MC4R barr conf,MOR-DOR barr ag
O=C(/C=C/c1ccc(O)c(O)c1)NC(=O)c1ccccc1O,0,0,.,3,0,2,.,.
O=C(CSc1nc2ncc(Cl)cc2[nH]1)c1c[nH]c2ccccc12,0,5,-2,1,1,4,.,.
COC(=O)C1=C(C)N(Cc2ccccc2)C(=NCc2ccccc2)N[C@H]1c1cccc(F)c1,1,11,92*,0,18,9.6*,11*,11
Cc1ccc(CC2S/C(=N/c3ccccn3)NC2=O)cc1 (configuration not stated),0,-4,3,0,2,14*,1,6
CC(C)(C)C(=O)Cn1ncc(N2CCCC2)c(Br)c1=O,0,5,6,0,0,-2,.,.
CCCCn1c(SCC(=O)c2ccc(O)c(O)c2)nc2ccsc2c1=O,0,15,5,0,4,2,.,.
O=C(Cc1ccc(Br)cc1)Nc1cccc(-c2cn3c(n2)SCC3)c1,0,12,-11,0,9,0,.,.
COc1ccccc1N/C=C(\C#N)c1nc2ccccc2[nH]1,-1,4,15,-1,-1,11*,1,5
O=C(Nc1ccc(F)c(Cl)c1)c1cc(C2CCCN(S(=O)(=O)c3cccc4cccnc34)C2)on1 (configuration not stated),0,9,13,0,.,-2,.,.
Cc1ccc(NC(=O)C2c3ccccc3-c3ccccc32)cc1,0,.,.,0,.,.,.,.
COc1ccc(-c2ccc3oc(-c4ccc(OC)cc4)c(C#CCCO)c3c2)cc1,1,-1,4,0,20,11*,2,3
OC(CNCCc1ccc(Cl)cc1)COc1ccc2ccccc2c1 (configuration not stated),1,-4,2,-1,.,20*,15*,5
CCc1nc2c(OCC(N)=O)cccn2c1N(C)C(=O)C(C)C,0,4,6,0,.,-1,.,.
COc1ccc(C)cc1NC(=O)COC(=O)c1ccc2c(c1)OCO2,0,3,-1,-1,4,13*,-4,3
CCN1CCN(Cc2ccc(NC(=O)c3cc(NC(=O)c4cncc(-c5ccc(C#N)cc5)c4)cc(OC)c3)cc2C(F)(F)F)CC1,-1,3,95*,-1,12,13*!,20*,13
